Reference: ChEMBL document CHEMBL4765370, “Design, synthesis, and biological evaluation of aryl piperazines with potential as antidiabetic agents via the stimulation of glucose uptake and inhibition of NADH:ubiquinone oxidoreductase” (Eur J Med Chem, 2020)

Experiments:
[1] = Cmax in C57 Black mouse plasma at 10 mg/kg, iv; type: ADME, organism-based; parameters: route intravenous, dose 10 mg/kg
Method in brief: (§1)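 Male C57BL/6 mice were given a single 10 mg/kg dose either intravenously or orally. The oral and IV solutions were formulated in 10% DMSO, 10% cremaphor and 80% saline. Concentrations in plasma and in the tissues collected were determined after dosing, with n = 3 per route. Values are given as mean ± SEM.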

[2] = Efflux ratio of apparent permeability in MDCK-MDR1 cells at 10 uM after 30 mins by LC-MS/MS analysis; type: ADME, cell-based, Canis lupus familiaris; details: dog
Method in brief: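 hMDR1-MDCK monolayers on filters; compound at 10 µM final in DMEM (from 10 mM DMSO stock) with 10 µM propranolol internal standard in donor. Transfer measured apical-to-basolateral and basolateral-to-apical over 30 min; receiver samples by LC-MS/MS; n = 3.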

[3] = Cmax in C57 Black mouse liver at 10 mg/kg, iv; type: ADME, organism-based; parameters: route intravenous, dose 10 mg/kg; method in brief: as §1
[4] = AUCall in C57 Black mouse kidney at 10 mg/kg, po; type: ADME, organism-based; parameters: dose 10 mg/kg; method in brief: as §1
[5] = AUClast in C57 Black mouse brain at 10 mg/kg, po; type: ADME, organism-based; parameters: route oral, time 0 - last, dose 10 mg/kg; method in brief: as §1
C2C12 = test: Induction of glucose uptake in mouse C2C12 cells assessed as [3H]2-deoxyglucose uptake preincubated for 16 hrs followed by followed by [3H]2-deoxyglucose addition and measured after 10 mins by liquid scintillation counting method; type: functional
Method in brief: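 C2C12 mouse myoblasts were grown in high-glucose DMEM with 10% FBS. At 80% confluence they were differentiated into myotubes with 2% horse serum. Myotubes were exposed to compound (10 µM) for 16 h in medium with 0.1% horse serum, then washed with KRB pH 7.4 and given 1 µCi/mL [3H]-2-deoxyglucose for 10 min at 37 °C. After ice-cold washes and 0.1% SDS lysis, scintillation counts were normalised to BCA protein. Results are fold change vs DMSO, mean ± SEM, one-way ANOVA.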

CYP2C9 = CYP2C9 (Homo sapiens, UniProt P11712); test: Inhibition of human CYP2C9 using fluorogenic substrate incubated for 60 mins in presence of NADPH by fluorescence assay relative to control; type: ADME; details: probe fluorogenic substrate
Method in brief: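 Baculosomes each expressing a single cDNA-derived human P450 isozyme were incubated with compound at 10 µM, a fluorogenic substrate and NADPH. Incubation was at 37 °C for at least 60 min before fluorescence was read, n = 3.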

[6] = AUClast in C57 Black mouse kidney at 10 mg/kg, po; type: ADME, organism-based; parameters: time 0 - last, route oral, dose 10 mg/kg; method in brief: as §1
[7] = Tmax in C57 Black mouse spleen at 10 mg/kg, po; type: ADME, organism-based
Method in brief: (§2)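 Male C57BL/6 mice (n = 3) dosed at 10 mg/kg by IV or oral (PO) route. Dosing solutions were formulated in 10% DMSO, 10% cremaphor and 80% saline. Compound levels were measured in plasma and tissues over time, and values are given as mean ± SEM.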

[8] = AUCall in C57 Black mouse plasma at 10 mg/kg, po; type: ADME, organism-based; parameters: dose 10 mg/kg; method in brief: as §1
[9] = Intrinsic clearance in mouse microsomes at 1 uM up to 120 mins by HPLC/MS-MS analysis; type: ADME, Microsome
[10] = Half life in human microsomes at 1 uM up to 120 mins by HPLC/MS-MS analysis; type: ADME, Microsome
[11] = Volume of distribution in C57 Black mouse plasma at 10 mg/kg, iv; type: ADME, organism-based; method in brief: as §2
[12] = Half life in C57 Black mouse brain at 10 mg/kg, iv; type: ADME, organism-based; method in brief: as §1
[13] = Half life in C57 Black mouse spleen at 10 mg/kg, po; type: ADME, organism-based; method in brief: as §2
[14] = Protein binding human serum at 1 uM after 60 to 120 mins by HPLC-MS/MS analysis; type: ADME, cell-free; details: time 60-120 min, read-out: PB (converted)
[15] = AUClast in C57 Black mouse brain at 10 mg/kg, iv; type: ADME, organism-based; parameters: time 0 - last, route intravenous, dose 10 mg/kg; method in brief: as §1
[16] = Half life in C57 Black mouse spleen at 10 mg/kg, iv; type: ADME, organism-based; method in brief: as §2
[17] = Apparent permeability in MDCK-MDR1 cells at 10 uM after 30 mins by LC-MS/MS analysis; type: ADME, cell-based, Canis lupus familiaris; details: dog
Method in brief: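 Test article was taken from a 10 mM DMSO stock and diluted in DMEM to a final 10 µM donor solution, with 10 µM propranolol as internal standard. It was applied to hMDR1-MDCK monolayers on filters. Transfer to the receiver compartment was measured over 30 min in both directions, apical-to-basolateral and basolateral-to-apical. Quantification was by LC-MS/MS, n = 3.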

[18] = AUClast in C57 Black mouse plasma at 10 mg/kg, po; type: ADME, organism-based; parameters: route oral, time 0 - last, dose 10 mg/kg; method in brief: as §1
[19] = Bioavailability in C57 Black mouse at 10 mg/kg, iv or po; details: in vivo
[20] = Volume of distribution in C57 Black mouse liver at 10 mg/kg, iv; type: ADME, organism-based; method in brief: as §2
[21] = Volume of distribution in C57 Black mouse spleen at 10 mg/kg, iv; type: ADME, organism-based; method in brief: as §2
[22] = Half life in C57 Black mouse muscle at 10 mg/kg, iv; type: ADME, organism-based, Muscle tissue; method in brief: as §2
[23] = AUCinfinity in C57 Black mouse kidney at 10 mg/kg, po; type: ADME, organism-based; parameters: route oral, time infinity, dose 10 mg/kg; method in brief: as §1
[24] = AUCinfinity in C57 Black mouse plasma at 10 mg/kg, iv; type: ADME, organism-based; parameters: route intravenous, time infinity, dose 10 mg/kg; details: in vivo; method in brief: as §1
[25] = Volume of distribution in C57 Black mouse kidney at 10 mg/kg, iv; type: ADME, organism-based; method in brief: as §2
[26] = Tmax in C57 Black mouse plasma at 10 mg/kg, po; type: ADME, organism-based; method in brief: as §2
[27] = AUCall in C57 Black mouse liver at 10 mg/kg, po; type: ADME, organism-based; parameters: dose 10 mg/kg; method in brief: as §1
[28] = Clearance in C57 Black mouse plasma at 10 mg/kg, iv; type: ADME, organism-based; details: in vivo; method in brief: as §1
[29] = AUCall in C57 Black mouse muscle at 10 mg/kg, iv; type: ADME, organism-based, Muscle tissue; parameters: dose 10 mg/kg; method in brief: as §1
[30] = Inhibition of NADH:ubiquinone oxidoreductase in rat liver mitochondria incubated for 3 mins
[31] = Half life in human hepatocytes at 1 uM up to 120 mins by HPLC-MS/MS analysis; type: ADME, cell-based, Hepatocyte
[32] = Cmax in C57 Black mouse kidney at 10 mg/kg, iv; type: ADME, organism-based; parameters: route intravenous, dose 10 mg/kg; method in brief: as §1
[33] = Tmax in C57 Black mouse liver at 10 mg/kg, po; type: ADME, organism-based; method in brief: as §2
[34] = AUCinfinity in C57 Black mouse liver at 10 mg/kg, po; type: ADME, organism-based; parameters: time infinity, route oral, dose 10 mg/kg; method in brief: as §1
[35] = Protein binding mouse serum at 1 uM after 60 to 120 mins by HPLC-MS/MS analysis; type: ADME, cell-free; details: time 60-120 min, read-out: PB (converted)
[36] = AUClast in C57 Black mouse plasma at 10 mg/kg, iv; type: ADME, organism-based; parameters: route intravenous, time 0 - last, dose 10 mg/kg; method in brief: as §1
[37] = AUCinfinity in C57 Black mouse liver at 10 mg/kg, iv; type: ADME, organism-based; parameters: route intravenous, time infinity, dose 10 mg/kg; method in brief: as §1
[38] = Tmax in C57 Black mouse kidney at 10 mg/kg, iv; type: ADME, organism-based; method in brief: as §2
[39] = Metabolic stability in mouse hepatocytes assessed as hepatic extraction ratio at 1 uM up to 120 mins by HPLC-MS/MS analysis; type: ADME, cell-based, Hepatocyte
Method in brief: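 Cryopreserved hepatocytes (human or mouse) added to buffer containing compound at 1 µM; incubated at 37 °C up to 120 min, stopped with acetonitrile containing internal standard. Centrifuged supernatant analysed for parent compound by HPLC-MS/MS; n = 2. Half-life and intrinsic clearance (µL/min/10^6 cells) derived; extraction ratio reported from these.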

CYP2C9, sequence (P11712 whole entry): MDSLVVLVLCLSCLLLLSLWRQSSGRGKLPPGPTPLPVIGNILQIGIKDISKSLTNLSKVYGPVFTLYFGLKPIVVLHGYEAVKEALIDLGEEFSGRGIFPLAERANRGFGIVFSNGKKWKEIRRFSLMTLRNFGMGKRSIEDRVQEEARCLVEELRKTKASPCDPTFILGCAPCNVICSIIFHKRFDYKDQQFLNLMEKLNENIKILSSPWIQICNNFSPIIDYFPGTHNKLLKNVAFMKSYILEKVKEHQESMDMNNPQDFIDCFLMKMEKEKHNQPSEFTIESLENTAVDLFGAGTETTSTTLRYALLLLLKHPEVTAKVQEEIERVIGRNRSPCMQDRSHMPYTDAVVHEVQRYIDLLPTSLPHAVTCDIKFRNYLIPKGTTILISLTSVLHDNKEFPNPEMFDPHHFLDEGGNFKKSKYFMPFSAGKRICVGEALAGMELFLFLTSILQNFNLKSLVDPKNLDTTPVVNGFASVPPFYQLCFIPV

O=C(CCCc1cccs1)N1CCN(c2ccc(C(F)(F)F)cc2)CC1
Cmax [1]: 996 ng/mL | efflux ratio at 0.5 h, 10 µM [2]: 0.9 | Cmax [3]: 1830 ng/mL | AUC [4]: 1220 ng·h/mL | AUC(0-t) [5]: 763 ng·h/mL | fold change (FC) (C2C12): 2.57 | inhibition at 1 h (CYP2C9): 74.2% | AUC(0-t) [6]: 1220 ng·h/mL | Tmax [7]: 15 min | AUC [8]: 520 ng·h/mL | microsomal CLint at 1 µM [9]: 226 µL/min/mg | half-life at 1 µM [10]: 12 min | Vd [11]: 1.69 L/kg | half-life [12]: 30 min | half-life [13]: 66 min | fraction unbound at 1 µM [14]: 0.0052 | AUC(0-t) [15]: 246 ng·h/mL | half-life [16]: 66 min | Papp at 0.5 h, 10 µM [17]: 27.1 ×10⁻⁶ cm/s | AUC(0-t) [18]: 520 ng·h/mL | Bioavailability [19]: 21.4% | Vd [20]: 3.06 L/kg | Vd [21]: 3.19 L/kg | half-life [22]: 31.2 min | AUC(0-inf) [23]: 1280 ng·h/mL | AUC [24]: 244 ng·h/mL | Vd [25]: 3.06 L/kg | Tmax [26]: 15 min | AUC [27]: 4050 ng·h/mL | CL [28]: 68.37 mL/min/kg | AUC [29]: 77.3 ng·h/mL | IC50 [30]: 27 µM | half-life at 1 µM [31]: 3 min | Cmax [32]: 552 ng/mL | Tmax [33]: 15 min | AUC(0-inf) [34]: 4090 ng·h/mL | fraction unbound at 1 µM [35]: 0.0052 | AUC(0-t) [36]: 240 ng·h/mL | AUC(0-inf) [37]: 531 ng·h/mL | Tmax [38]: 1.8 min | hepatic extraction ratio at 2 h, 1 µM [39]: 0.48
